In ChEMBL document CHEMBL2434878, “Synthesis and antimycobacterial activity of analogues of the bioactive natural products sampangine and cleistopholine” (Eur J Med Chem, 2013):
Values after ≈ are worked out from the molar mass of the structure shown.

Assays:
[1] = system: Mycobacterium tuberculosis; experiment: Antimicrobial activity against Mycobacterium tuberculosis H37Rv ATCC 27294 expressing luciferase reporter gene infected in mouse J774 macrophages assessed as intracellular growth inhibition at 1 uM after 4 days by luminometry relative to untreated control; format: functional; conditions: H37Rv ATCC 27294, J774, 96 h, read-out: GI
In short: (§1)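 J774.A1 murine macrophages were seeded at 40,000 cells/well, recovered overnight and infected with luminescent H37Rv. From 24 h post-infection, cells were treated for 4 days in DMEM with penicillin and fungizone, without gentamicin. Growth was read by luminescence after 1% n-decanal and expressed as percent inhibition versus untreated, in triplicate. Macrophage viability was checked by trypan blue.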

[2] = system: Mycobacterium tuberculosis; experiment: Antimicrobial activity against Mycobacterium tuberculosis H37Rv ATCC 27294 expressing luciferase reporter gene assessed as growth inhibition after 6 days by luminometry; format: functional; conditions: H37Rv ATCC 27294, 144 h
In short: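 Luminescent H37Rv (pSMT1, V. harveyi luciferase) was declumped by filtration, adjusted to 50,000 RLU/ml in 7H9-10% FCS, and exposed to serial compound dilutions in triplicate for 6 days at 37 °C. Light was read for 10 s after adding 1% n-decanal. GI50 is the concentration giving 50% growth reduction versus untreated culture.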

[3] = Antimicrobial activity against Mycobacterium avium subsp. avium ATCC 19698 expressing luciferase reporter gene assessed as growth inhibition after 6 days by luminometry; format: functional; conditions: ATCC 19698, 144 h
[4] = system: Mycobacterium avium subsp. paratuberculosis; experiment: Antimicrobial activity against Mycobacterium avium subsp. paratuberculosis ATCC 15769 expressing luciferase reporter gene assessed as growth inhibition after 6 days by luminometry; format: functional; conditions: ATCC 15769, 144 h
[5] = system: Mycobacterium ulcerans; experiment: Antimicrobial activity against Mycobacterium ulcerans 1615 expressing luciferase reporter gene assessed as growth inhibition after 6 days by luminometry; format: functional; conditions: Mycobacterium ulcerans, 1615, 144 h
In short: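 Luminescent M. ulcerans 1615 carrying pSMT1 luciferase plasmid, grown at 32 °C in 7H9 with 10% OADC and 0.2% glycerol. Serial dilutions from 10 mM DMSO stocks in 7H9 + 10% FCS; bacteria dosed at 50,000 RLU/ml, triplicate wells. After 6 days, light read over 10 s following 1% n-decanal in ethanol. GI50 taken at 50% growth reduction versus untreated culture.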

[6] = system: Mycobacterium tuberculosis; experiment: Antimicrobial activity against Mycobacterium tuberculosis H37Rv ATCC 27294 expressing luciferase reporter gene infected in mouse J774 macrophages assessed as intracellular growth inhibition at 0.5 uM after 4 days by luminometry relative to untreated control; format: functional; conditions: H37Rv ATCC 27294, J774, 96 h, read-out: GI; in short: as §1
[7] = system: Mycobacterium tuberculosis; experiment: Antimicrobial activity against Mycobacterium tuberculosis H37Rv ATCC 27294 expressing luciferase reporter gene assessed as growth inhibition at 1 uM after 6 days by luminometry relative to control; format: functional; conditions: H37Rv ATCC 27294, 144 h, read-out: GI
In short: (§2)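 Single-concentration screen of the luminescent H37Rv reporter strain in 7H9-10% FCS, inoculated at 50,000 RLU/ml, 6 days at 37 °C. Luminescence was read after n-decanal addition. Percent inhibition is versus the untreated culture, as the mean of triplicate cultures.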

[8] = system: Mycobacterium tuberculosis; experiment: Antimicrobial activity against Mycobacterium tuberculosis H37Rv ATCC 27294 expressing luciferase reporter gene assessed as growth inhibition at 0.1 uM after 6 days by luminometry relative to control; format: functional; conditions: H37Rv ATCC 27294, 144 h, read-out: GI; in short: as §2
[9] = Therapeutic index, ratio of IC50 for human HepG2/C3A cells to GI50 for Mycobacterium tuberculosis H37Rv ATCC 27294; format: cell-based; conditions: read-out: TI
In short: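 TI is NI50/GI50. NI50 came from a neutral red uptake assay in C3A hepatocytes (40,000 cells/well, 24 h exposure at 37 °C, 3 h dye, OD 530 nm with 620 nm reference): the concentration reducing dye uptake by 50%. GI50 came from the 6-day luminescent H37Rv assay.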

[10] = system: Mycobacterium tuberculosis; experiment: Antimicrobial activity against Mycobacterium tuberculosis H37Rv ATCC 27294 expressing luciferase reporter gene assessed as growth inhibition at 10 uM after 6 days by luminometry relative to control; format: functional; conditions: H37Rv ATCC 27294, 144 h, read-out: GI; in short: as §2
[11] = Cytotoxicity against human HepG2/C3A cells after 24 hrs by neutral red dye uptake assay; format: cell-based
[12] = system: Mycobacterium tuberculosis; experiment: Antimicrobial activity against Mycobacterium tuberculosis H37Rv ATCC 27294 expressing luciferase reporter gene infected in mouse J774 macrophages assessed as intracellular growth inhibition at 2 uM after 4 days by luminometry relative to untreated control; format: functional; conditions: H37Rv ATCC 27294, J774, 96 h, read-out: GI; in short: as §1
[13] = system: Mycobacterium tuberculosis; experiment: Antimicrobial activity against Mycobacterium tuberculosis H37Rv ATCC 27294 expressing luciferase reporter gene assessed as reduction in bacterial count after 6 days by luminometry; format: functional; conditions: H37Rv ATCC 27294, 144 h
In short: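 MIC by serial dilution in the 6-day luminescent H37Rv assay (7H9-10% FCS, 50,000 RLU/ml inoculum, triplicate wells, n-decanal read-out). MIC is the concentration giving at least one log10 reduction in signal versus the untreated control.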

[14] = system: Mycobacterium intracellulare; experiment: Antimicrobial activity against Mycobacterium intracellulare; format: functional

Row | SMILES | inhibition of growth at 1 µM [1] [%] | GI50 [2] [µM] | GI50 [3] [µM] | GI50 [4] [µM] | GI50 [5] [µM] | inhibition of growth at 0.5 µM [6] [%] | inhibition of growth at 1 µM [7] [%] | inhibition of growth at 0.1 µM [8] [%] | selectivity ratio [9] | inhibition of growth at 10 µM [10] [%] | IC50 [11] [µM] | inhibition of growth at 2 µM [12] [%] | MIC90 [13] [µM] | MIC [14] [µg/mL]
1 | CN(C)/C=C/c1nc(-c2ccc(F)cc2)cc2c1C(=O)c1ccccc1C2=O | 27.3 | 0.41 | 3.65 | 3.23 | 7.49 | 10.2 | 92 | 35 | 91 | 100 | 37.3 | 60.5 | 0.88 (≈ 0.328 µg/mL) | –
2 | O=C1c2ccccc2-c2nccc3ccnc1c23 [SAMPANGINE] | – | – | – | – | – | – | – | – | – | – | – | – | – | 0.78 (≈ 3.36 µM)
3 | CC(C)(C)c1ccc(-c2cc3c4c(nccc4n2)-c2ccccc2C3=O)cc1 | – | – | – | – | – | – | 41 | 32 | – | 73 | – | – | – | –
4 | Cc1ccnc2c1C(=O)c1ccccc1C2=O [CLEISTOPHOLINE] | – | – | – | – | – | – | – | – | – | – | – | – | – | 12.5 (≈ 56 µM)
5 | Cc1nc(C(C)(C)C)cc2c1C(=O)c1ccccc1C2=O | – | – | – | – | – | – | 18 | < 10 | – | 51 | – | – | – | –
6 | Cc1nc(-c2ccc(Cl)cc2)cc2c1C(=O)c1ccccc1C2=O | – | – | – | – | – | – | 68 | 42 | – | 100 | – | – | – | –
7 | CCOc1nc2c3c(ncc(Br)c3c1Br)-c1ccccc1C2=O | – | – | – | – | – | – | – | – | – | – | – | – | – | 25 (≈ 57.6 µM)
8 | O=C1c2ccccc2C(=O)c2c(O)cc(-c3ccccc3)cc21 | 49 | 0.86 | 5.02 | 4.71 | 12.6 | 36.6 | 88 | 15 | 12.6 | 100 | 10.8 | 68.3 | 2.12 (≈ 0.637 µg/mL) | –
9 | Cc1ccc(-c2cc3c4c(nccc4n2)-c2ccccc2C3=O)cc1 | 34.6 | 0.43 | – | – | – | 7 | 100 | 73 | 16.6 | 100 | 7.14 | 47.2 | 1.31 (≈ 0.422 µg/mL) | –
10 | Cc1ccc(-c2cc(O)c3c(c2)C(=O)c2ccccc2C3=O)cc1 | – | – | – | – | – | – | 35 | 21 | – | 98 | – | – | – | –
11 | Cc1nc(-c2ccccc2)cc2c1C(=O)c1ccccc1C2=O | – | – | – | – | – | – | 66 | 21 | – | 98 | – | – | – | –
12 | CN(C)/C=C/c1nc(-c2ccccc2)cc2c1C(=O)c1ccccc1C2=O | 34.6 | 0.52 | 4.89 | 3.68 | 8.65 | 13.4 | 100 | 45 | 46.9 | 100 | 24.4 | 49.5 | 1.4 (≈ 0.496 µg/mL) | –
13 | Cc1nc(-c2ccc(F)cc2)cc2c1C(=O)c1ccccc1C2=O | – | – | – | – | – | – | 68 | 41 | – | 100 | – | – | – | –
14 | O=C1c2ccccc2-c2nccc3nc(-c4ccc(Cl)cc4)cc1c23 | 20.3 | 0.72 | – | – | – | 2.27 | 99 | 77 | > 69.4 | 99 | > 50 | 44.2 | 1.85 (≈ 0.634 µg/mL) | –
15 | O=C1c2ccccc2-c2nccc3nc(-c4ccccc4)cc1c23 | 32.6 | 0.55 | 4.22 | 3.21 | 10.6 | 14.6 | 95 | 67 | 39.1 | 100 | 21.5 | 48.2 | 1.2 (≈ 0.37 µg/mL) | –
